The values below come from ChEMBL document CHEMBL2417496, “Novel selective inhibitors of aminopeptidases that generate antigenic peptides” (Bioorg Med Chem Lett, 2013).

Calls of active or inactive are those of the source. No cut-off for these calls is given here. Some results are limits rather than exact numbers.

Experiment [1] concerns the target T1, Endoplasmic reticulum aminopeptidase 2 (Homo sapiens, UniProt Q6P179). In words: Inhibition of recombinant ERAP2 (unknown origin) expressed in baculovirus-infected Hi5 insect cells assessed as L-Arginyl-7-amido-4-methyl coumarin hydrolysis to 7-amido-4-methyl coumarin at 50 uM after 5 to 10 mins by fluorescence assay. Summed up:
(§1)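 ERAP2 was made as a recombinant protein in baculovirus-infected Hi5 insect cells and purified by affinity chromatography. Activity was monitored fluorogenically as the rate of R-AMC hydrolysis. Inhibitor was titrated, and inhibition was also examined at 50 μM and across 50–100 μM.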

Experiment [2] deals with Endoplasmic reticulum aminopeptidase 1 (Homo sapiens) (UniProt Q9NZ08). In words: Inhibition of recombinant ERAP1 (unknown origin) expressed in baculovirus-infected Hi5 insect cells assessed as L-Leucine-7-amido-4-methyl coumarin hydrolysis to 7-amido-4-methyl coumarin at 50 uM after 5 to 10 mins by fluorescence assay. Summed up:
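ERAP1 was made as a recombinant protein in Hi5 insect cells infected with recombinant baculovirus and affinity-purified to homogeneity. Activity was followed as the kinetics of hydrolysis of the fluorogenic substrate L-AMC. Inhibitor was titrated at increasing amounts, and single-point inhibition was checked at 50 μM.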

The target in experiment [3] is T1, Endoplasmic reticulum aminopeptidase 2. In words: Inhibition of recombinant ERAP2 (unknown origin) expressed in baculovirus-infected Hi5 insect cells assessed as L-Arginyl-7-amido-4-methyl coumarin hydrolysis to 7-amido-4-methyl coumarin after 5 to 10 mins by fluorescence assay.
For experiment [4] the target is unchanged. In words: Inhibition of recombinant ERAP2 (unknown origin) expressed in baculovirus-infected Hi5 insect cells assessed as L-Arginyl-7-amido-4-methyl coumarin hydrolysis to 7-amido-4-methyl coumarin at 50 to 100 uM after 5 to 10 mins by fluorescence assay relative to control. Summed up:
as §1

In experiment [5] the target is T2, Leucyl-cystinyl aminopeptidase (Homo sapiens, UniProt Q9UIQ6). In words: Inhibition of human recombinant IRAP expressed in HeLa cells assessed as L-Leucine-7-amido-4-methyl coumarin hydrolysis to 7-amido-4-methyl coumarin after 5 to 10 mins by fluorescence assay. Format: cell-based.
T2 sequence (Q9UIQ6 whole entry): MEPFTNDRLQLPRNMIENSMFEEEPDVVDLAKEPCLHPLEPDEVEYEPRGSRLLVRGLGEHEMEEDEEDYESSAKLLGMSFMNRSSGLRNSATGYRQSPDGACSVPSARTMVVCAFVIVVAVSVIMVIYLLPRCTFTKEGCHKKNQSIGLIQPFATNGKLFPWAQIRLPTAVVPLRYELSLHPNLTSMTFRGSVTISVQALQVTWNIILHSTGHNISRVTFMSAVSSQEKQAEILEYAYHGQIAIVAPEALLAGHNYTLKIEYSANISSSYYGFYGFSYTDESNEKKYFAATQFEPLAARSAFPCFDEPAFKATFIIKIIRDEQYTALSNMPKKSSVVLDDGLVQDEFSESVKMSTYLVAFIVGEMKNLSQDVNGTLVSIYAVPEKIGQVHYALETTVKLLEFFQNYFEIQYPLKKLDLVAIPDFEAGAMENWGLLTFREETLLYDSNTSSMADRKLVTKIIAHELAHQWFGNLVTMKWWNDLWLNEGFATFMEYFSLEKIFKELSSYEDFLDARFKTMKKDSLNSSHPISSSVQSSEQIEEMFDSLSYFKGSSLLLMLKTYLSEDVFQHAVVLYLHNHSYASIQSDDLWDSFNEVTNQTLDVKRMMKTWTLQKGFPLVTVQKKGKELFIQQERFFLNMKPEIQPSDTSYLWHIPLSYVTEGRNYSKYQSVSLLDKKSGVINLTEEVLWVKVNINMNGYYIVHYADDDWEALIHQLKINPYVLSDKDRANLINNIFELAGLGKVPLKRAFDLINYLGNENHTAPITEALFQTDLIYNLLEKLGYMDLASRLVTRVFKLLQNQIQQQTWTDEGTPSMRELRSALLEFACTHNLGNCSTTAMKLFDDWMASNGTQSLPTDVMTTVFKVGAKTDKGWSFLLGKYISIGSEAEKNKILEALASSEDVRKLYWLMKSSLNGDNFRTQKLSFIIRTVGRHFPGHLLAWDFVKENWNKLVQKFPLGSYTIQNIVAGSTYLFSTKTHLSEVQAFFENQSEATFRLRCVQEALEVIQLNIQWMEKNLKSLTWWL
Experiment [6] has as its target T2, Leucyl-cystinyl aminopeptidase. In words: Inhibition of human recombinant IRAP expressed in HeLa cells assessed as L-Leucine-7-amido-4-methyl coumarin hydrolysis to 7-amido-4-methyl coumarin at 50 to 100 uM after 5 to 10 mins by fluorescence assay relative to control. In kind it is cell-based.

Chain of Endoplasmic reticulum aminopeptidase 1 (Homo sapiens) (Q9NZ08 whole entry): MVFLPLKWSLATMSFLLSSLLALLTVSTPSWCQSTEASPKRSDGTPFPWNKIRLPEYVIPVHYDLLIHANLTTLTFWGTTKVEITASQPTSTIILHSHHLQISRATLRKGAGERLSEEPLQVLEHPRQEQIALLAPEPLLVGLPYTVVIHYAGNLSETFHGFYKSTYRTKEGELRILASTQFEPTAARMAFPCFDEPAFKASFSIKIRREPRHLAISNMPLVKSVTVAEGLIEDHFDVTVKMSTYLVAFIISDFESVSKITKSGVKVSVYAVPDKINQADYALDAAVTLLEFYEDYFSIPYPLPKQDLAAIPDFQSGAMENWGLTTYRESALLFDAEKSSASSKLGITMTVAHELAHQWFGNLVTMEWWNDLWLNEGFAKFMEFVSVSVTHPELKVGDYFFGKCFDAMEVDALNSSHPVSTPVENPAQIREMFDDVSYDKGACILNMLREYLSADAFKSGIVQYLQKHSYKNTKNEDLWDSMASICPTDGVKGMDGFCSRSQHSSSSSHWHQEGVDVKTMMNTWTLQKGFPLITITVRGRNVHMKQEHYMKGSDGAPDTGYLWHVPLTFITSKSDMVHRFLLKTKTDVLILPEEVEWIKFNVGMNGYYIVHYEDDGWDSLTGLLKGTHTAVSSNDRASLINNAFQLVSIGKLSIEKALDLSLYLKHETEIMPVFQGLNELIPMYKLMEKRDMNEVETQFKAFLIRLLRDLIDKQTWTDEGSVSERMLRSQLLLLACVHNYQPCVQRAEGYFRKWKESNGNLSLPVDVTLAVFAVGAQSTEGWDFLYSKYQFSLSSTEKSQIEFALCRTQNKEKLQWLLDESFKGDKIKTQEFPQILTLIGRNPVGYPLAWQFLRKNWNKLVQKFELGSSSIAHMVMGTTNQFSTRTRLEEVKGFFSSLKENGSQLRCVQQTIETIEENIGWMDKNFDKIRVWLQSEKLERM
T1 sequence (Q6P179 whole entry): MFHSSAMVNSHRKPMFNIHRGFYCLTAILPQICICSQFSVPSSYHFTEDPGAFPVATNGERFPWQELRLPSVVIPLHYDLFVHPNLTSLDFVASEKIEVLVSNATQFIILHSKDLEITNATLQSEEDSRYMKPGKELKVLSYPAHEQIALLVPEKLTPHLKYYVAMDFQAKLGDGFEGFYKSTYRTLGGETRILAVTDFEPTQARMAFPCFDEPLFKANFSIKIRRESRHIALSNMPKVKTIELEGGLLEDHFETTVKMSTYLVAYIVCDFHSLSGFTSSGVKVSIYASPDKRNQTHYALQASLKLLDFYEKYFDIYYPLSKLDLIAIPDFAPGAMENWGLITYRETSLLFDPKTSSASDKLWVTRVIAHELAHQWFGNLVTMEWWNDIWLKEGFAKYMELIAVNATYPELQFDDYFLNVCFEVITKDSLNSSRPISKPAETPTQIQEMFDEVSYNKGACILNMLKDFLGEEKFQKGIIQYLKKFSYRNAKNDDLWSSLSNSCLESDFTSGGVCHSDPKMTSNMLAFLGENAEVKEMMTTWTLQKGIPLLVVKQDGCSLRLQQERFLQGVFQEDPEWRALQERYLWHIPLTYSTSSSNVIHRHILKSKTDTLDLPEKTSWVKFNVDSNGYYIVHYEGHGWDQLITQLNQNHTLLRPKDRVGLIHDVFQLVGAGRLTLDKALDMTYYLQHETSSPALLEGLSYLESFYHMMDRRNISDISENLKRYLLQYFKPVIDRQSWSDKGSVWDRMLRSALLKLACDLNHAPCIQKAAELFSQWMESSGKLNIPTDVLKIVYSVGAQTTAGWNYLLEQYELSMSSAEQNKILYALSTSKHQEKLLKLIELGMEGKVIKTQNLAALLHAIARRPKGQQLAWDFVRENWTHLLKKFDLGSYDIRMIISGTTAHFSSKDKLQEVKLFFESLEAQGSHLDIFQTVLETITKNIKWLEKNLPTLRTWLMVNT

Turning to `COC(=O)[C@H](CCCNC(=N)N)NC(=O)c1ccc(N)c(NC(=O)[C@@H](N)CCc2ccccc2)c1`, the inhibition entry in experiment [1] and in experiment [2] was “inactive” in each case.

In the case of `COC(=O)[C@H](Cc1ccc(O)cc1)NC(=O)c1ccc(N)c(NC(=O)[C@@H](N)CCc2ccccc2)c1`, the IC50 – broadly, the concentration at which inhibition is half-maximal – in experiment [3] is above 100 µM. For the same compound, in experiment [4], the inhibition – broadly, the drop in the measured response relative to a control, in per cent – was below 20%.

For the compound `CC(C)[C@H](NC(=O)c1ccc(N)c(NC(=O)[C@@H](N)CCc2ccccc2)c1)C(=O)O`, the IC50 in experiment [5] was above 100 µM. Also, the inhibition entry in experiment [1] and in experiment [2] was “inactive” each time. For the same compound, the inhibition in experiment [6] is below 20%.

Take `COC(=O)[C@@H](NC(=O)c1ccc(N)c(NC(=O)[C@@H](N)CCc2ccccc2)c1)[C@@H](C)O`: the inhibition result in experiment [1] and in experiment [2] was “inactive” each time.

On to `COC(=O)[C@H](C)NC(=O)c1ccc(N)c(NC(=O)[C@@H](N)CCc2ccccc2)c1`, for which the inhibition entry in experiment [1] and in experiment [2] was “inactive” each time.

For the compound `Nc1ccc(C(=O)O)cc1NC(=O)[C@@H](N)CCc1ccccc1`, the IC50 in experiment [5] and in experiment [3] was above 100 µM throughout. The inhibition in experiment [4] and in experiment [6] was below 20% throughout. Besides, the inhibition entry in experiment [2] is “inactive”.

For the compound `COC(=O)c1ccc(N)c(NC(=O)[C@@H](N)CCc2ccccc2)c1`, in experiment [3], the IC50 was above 100 µM. For the same compound, in experiment [4], the inhibition is below 20%. Besides, in experiment [2], the inhibition result was “inactive”.

For `Nc1ccc(C(=O)N[C@@H](Cc2c[nH]c3ccccc23)C(=O)OCc2ccccc2)cc1NC(=O)[C@@H](N)CCc1ccccc1`, in experiment [2], the inhibition result is “inactive”.
